The nature of experiment [1]: Upregulation of ABCG1 mRNA expression in human THP1 cells at 10 uM after 24 hrs by qPCR method relative to control. To be noted: THP-1. The experiment is classed as functional, cell-based. The method, boiled down:
(§1)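 THP-1 macrophages treated for 24 h with 10 μM compound, 10 μM pioglitazone or DMSO. Total RNA extracted and converted to cDNA; ABCA1 or ABCG1 measured by SYBR Green qPCR and expressed relative to 18S. Mean ± SD of four independent experiments; one-way ANOVA with Bonferroni test against DMSO.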

Experiment [2] is described as follows: Upregulation of ABCA1 mRNA expression in human THP1 cells at 10 uM after 24 hrs by qPCR method relative to control. The experiment is classed as functional, cell-based. As to conditions: THP-1. The gist of the method:
as §1
A general note: Real-time PCR tracks product formation cycle by cycle.

Active and inactive are the calls of the source. No cut-off for these calls is given here.

With `CCc1ccc(CCOc2ccc(CC3SC(=O)NC3=O)cc2)nc1` (configuration not stated), the result in experiment [1] and in experiment [2] was Active.

For the origin of these results see ChEMBL document CHEMBL3861960, “Leoligin, the Major Lignan from Edelweiss (Leontopodium nivale subsp. alpinum), Promotes Cholesterol Efflux from THP-1 Macrophages” (J Nat Prod, 2016).
